Experimental data taken from ChEMBL document CHEMBL1765026, “Small molecule agonists of the orphan nuclear receptors steroidogenic factor-1 (SF-1, NR5A1) and liver receptor homologue-1 (LRH-1, NR5A2)” (J Med Chem, 2011).
One block for each molecule: values may come before it. Active and inactive are the calls of the source. No cut-off for these calls is given here.

Assays:
[1] = target: Nuclear receptor subfamily 5 group A member 2 (Homo sapiens) (UniProt O00482)
[2] = target: T1, Steroidogenic factor 1 (Homo sapiens, UniProt Q13285); assay: Agonist activity at human SF-1 assessed as DAX1 1-23 peptide recruitment by TR-FRET assay relative to control
[3] = target: T1, Steroidogenic factor 1; assay: Inverse agonist activity at SF-1; type: functional
[4] = Solubility of the compound; type: physicochemical
[5] = target: Steroidogenic factor 1 (Mus musculus) (UniProt P33242); assay: Agonist activity at mouse SF-1 expressed in HEK293 cells assessed as increase in StAR mRNA levels at 10 uM after 24 hrs by RT-qPCR method; type: functional, cell-based
Summary of the method: (§1)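 HEK293 cells stably carrying Tet-inducible, 3XFlag-tagged mouse SF-1 were induced with 100 ng/mL Tet, and compound in DMSO was added 16 h later. Cells were treated at 10 µM for 24 h. Transcript levels were measured by RT-qPCR and expressed relative to DMSO vehicle.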

[6] = target: Steroidogenic factor 1 (Mus musculus) (UniProt P33242); assay: Agonist activity at mouse SF-1 expressed in HEK293 cells assessed as increase in GOS2 mRNA levels at 10 uM after 24 hrs by RT-qPCR method; type: functional, cell-based
Summary of the method: as §1

[7] = target: Steroidogenic factor 1 (Mus musculus) (UniProt P33242); assay: Displacement of dipalmitoyl phosphatidylinositol 4,5-bisphosphate from mouse SF-1 ligand binding domain at 1 uM after 16 hrs with Coomassie blue staining by PAGE method
[8] = target: Steroidogenic factor 1 (Mus musculus) (UniProt P33242); assay: Agonist activity at mouse SF-1 expressed in HEK293 cells assessed as increase in MeOx1 mRNA levels at 10 uM after 24 hrs by RT-qPCR method; type: functional, cell-based
Summary of the method: as §1

[9] = target: Nuclear receptor subfamily 5 group A member 2 (Homo sapiens) (UniProt O00482); assay: Agonist activity at human LRH-1 ligand binding domain at 100 uM with Coomassie blue staining by PAGE method
[10] = target: Steroidogenic factor 1 (Mus musculus) (UniProt P33242); assay: Agonist activity at mouse SF-1 expressed in HEK293 cells assessed as increase in SHP mRNA levels at 10 uM after 24 hrs by RT-qPCR method; type: functional, cell-based
Summary of the method: as §1

[11] = target: Steroidogenic factor 1 (Mus musculus) (UniProt P33242); assay: Agonist activity at mouse SF-1 expressed in HEK293 cells assessed as increase in SHP mRNA levels after 24 hrs by RT-qPCR method; type: functional, cell-based
Summary of the method: (§2)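 Stable HEK293 lines expressing Tet-inducible mouse SF-1 or empty vector were induced with 100 ng/mL Tet, with compound in DMSO added 16 h afterward. Cells were exposed to a dose series for 24 h. SHP mRNA was quantified by RT-qPCR relative to DMSO, with significance by p-value.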

[12] = target: Steroidogenic factor 1 (Mus musculus) (UniProt P33242); assay: Agonist activity at mouse SF-1 expressed in HEK293 cells assessed as increase in SHP mRNA levels at 5 uM after 24 hrs by RT-qPCR method; type: functional, cell-based
Summary of the method: as §2

[13] = target: T1, Steroidogenic factor 1; assay: Agonist activity at human SF-1 assessed as DAX1 1-23 peptide recruitment by TR-FRET assay; type: functional
Summary of the method: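 Biotinylated, bacterially expressed human SF-1 LBD was bound to APC-streptavidin. Biotinylated DAX-1 peptide (aa 1–23) was bound to europium-streptavidin. Receptor and peptide were incubated with test compound, typically at 11 concentrations from 1 nm to 10 µM. Recruitment was read by TR-FRET as the 671/618 nm fluorescence ratio, and pEC50 was calculated from the dose–response curve.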

[14] = target: T1, Steroidogenic factor 1; assay: Agonist activity at human SF-1 assessed as DAX1 1-23 peptide recruitment by TR-FRET assay relative to control
[15] = target: Steroidogenic factor 1 (Mus musculus) (UniProt P33242); assay: Displacement of dipalmitoyl phosphatidylinositol 4,5-bisphosphate from mouse SF-1 ligand binding domain at 100 uM after 16 hrs with Coomassie blue staining by PAGE method
[16] = test system: NCI-H295RR; assay: Inhibition of doxycycline induced proliferation in human NCI-H295RR cells; type: functional, cell-based

Sequence of Steroidogenic factor 1 (Mus musculus) (P33242 whole entry, the tested form may be a part): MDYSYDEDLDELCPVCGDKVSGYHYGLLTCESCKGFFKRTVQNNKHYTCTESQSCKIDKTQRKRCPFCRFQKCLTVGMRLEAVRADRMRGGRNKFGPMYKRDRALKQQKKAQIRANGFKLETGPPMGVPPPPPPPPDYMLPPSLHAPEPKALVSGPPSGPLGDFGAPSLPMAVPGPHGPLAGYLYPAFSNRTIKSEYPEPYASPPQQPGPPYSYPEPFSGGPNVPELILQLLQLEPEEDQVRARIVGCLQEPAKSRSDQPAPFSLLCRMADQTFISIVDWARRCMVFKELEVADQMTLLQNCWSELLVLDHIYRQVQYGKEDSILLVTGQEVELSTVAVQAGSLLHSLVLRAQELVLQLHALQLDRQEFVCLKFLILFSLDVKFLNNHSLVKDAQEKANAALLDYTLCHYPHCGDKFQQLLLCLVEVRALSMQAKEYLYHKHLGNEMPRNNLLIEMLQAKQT
Sequence of Nuclear receptor subfamily 5 group A member 2 (Homo sapiens) (O00482 whole entry, the tested form may be a part): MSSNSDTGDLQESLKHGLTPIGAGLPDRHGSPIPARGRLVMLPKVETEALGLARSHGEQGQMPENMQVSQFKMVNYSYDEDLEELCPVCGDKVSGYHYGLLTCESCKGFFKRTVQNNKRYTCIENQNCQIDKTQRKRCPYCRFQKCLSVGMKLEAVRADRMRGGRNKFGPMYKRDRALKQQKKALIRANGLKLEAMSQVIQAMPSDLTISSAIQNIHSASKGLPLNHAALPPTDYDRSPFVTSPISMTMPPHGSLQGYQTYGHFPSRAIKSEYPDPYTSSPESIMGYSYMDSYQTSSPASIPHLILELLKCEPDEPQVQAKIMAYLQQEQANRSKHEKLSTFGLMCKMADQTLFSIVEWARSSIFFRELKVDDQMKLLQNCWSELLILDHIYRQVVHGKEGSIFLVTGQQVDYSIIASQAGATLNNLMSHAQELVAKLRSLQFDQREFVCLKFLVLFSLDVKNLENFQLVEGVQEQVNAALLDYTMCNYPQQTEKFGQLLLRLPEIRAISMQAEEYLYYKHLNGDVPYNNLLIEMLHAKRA
T1 sequence (Q13285 whole entry): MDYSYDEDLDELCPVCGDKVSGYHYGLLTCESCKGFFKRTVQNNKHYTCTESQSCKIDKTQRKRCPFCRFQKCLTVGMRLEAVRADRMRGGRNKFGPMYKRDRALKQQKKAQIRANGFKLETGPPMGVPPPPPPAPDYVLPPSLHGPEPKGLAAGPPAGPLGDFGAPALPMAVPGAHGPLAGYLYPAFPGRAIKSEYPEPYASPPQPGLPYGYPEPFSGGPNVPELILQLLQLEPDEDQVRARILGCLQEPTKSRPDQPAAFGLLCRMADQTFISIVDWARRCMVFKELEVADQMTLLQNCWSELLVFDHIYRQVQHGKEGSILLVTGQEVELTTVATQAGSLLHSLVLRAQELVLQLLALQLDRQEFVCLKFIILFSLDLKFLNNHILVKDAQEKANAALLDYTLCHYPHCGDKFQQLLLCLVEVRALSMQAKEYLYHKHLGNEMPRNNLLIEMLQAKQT

Compound: C=C(CCCCCC)[C@@]12CCC[C@@H]1CC(CCCCCC)=C2c1ccccc1 (racemic)
pEC50 [1]: inactive | pEC50 [2]: inactive

Compound: CCCCCCCOc1ccc(O)cc1
IC50 [3]: 7300 nM

Compound: C=C(c1ccccc1)[C@@]12CCC[C@@H]1CC(CCCCCC)=C2c1ccc(CC)cc1 (racemic)
pEC50 [1]: inactive | pEC50 [2]: inactive

Compound: C=C(c1ccc(-c2ccccc2)cc1)[C@@]12CCC[C@@H]1CC(CCCCCC)=C2c1ccccc1 (racemic)
pEC50 [1]: inactive | pEC50 [2]: inactive

Compound: C=C(c1ccc(CC)cc1)[C@@]12CCC[C@@H]1CC(CCCCCC)=C2c1ccccc1 (racemic)
pEC50 [1]: inactive | pEC50 [2]: inactive

Compound: C=C(c1ccccc1)[C@@]12CCC[C@@H]1CC(CCCCCC)=C2CCCC (racemic)
pEC50 [1]: inactive

Compound: C=C(c1ccccc1)[C@@]12CC[C@@H](O)[C@@H]1CC(CCCCCC)=C2c1ccccc1 (racemic)
solubility [4]: soluble | Activity [11]: Dose-dependent effect | Activity [5]: Active | Activity [6]: Active | Activity [12]: Active | Activity [7]: Active | Activity [8]: Active | Activity [10]: Active

Compound: C=C(c1ccccc1)[C@@]12CCC[C@@H]1CC([Si](C)(C)c1ccccc1)=C2c1ccccc1 (racemic)
Ratio [13]: 0.33 | EC50 [14]: 63.1 nM

Compound: CCCCCCO[C@@]12CCC[C@@H]1CC(CCCCCC)=C2c1ccccc1 (racemic)
pEC50 [1]: inactive | pEC50 [2]: inactive

Compound: C=C(c1ccccc1)[C@@]12CCC[C@@H]1CC(CCCCCC)=C2C1CCCCC1 (racemic)
Ratio [13]: 0.59 | EC50 [14]: 200 nM

Compound: C=C(c1ccc(OC)cc1)[C@@]12CCC[C@@H]1CC(CCCCCC)=C2c1ccccc1 (racemic)
pEC50 [1]: inactive | pEC50 [2]: inactive

Compound: C=C(c1ccccc1)[C@@]12CN(Cc3ccccc3)C[C@@H]1CC(CCCCCC)=C2c1ccccc1 (racemic)
solubility [4]: soluble | pEC50 [2]: inactive

Compound: CCCCCCC1=C(c2ccccc2)[C@]2(OCCC)CCC[C@@H]2C1 (racemic)
Ratio [13]: 0.67 | EC50 [14]: 200 nM

Compound: C=C(c1ccccc1)[C@@]12C[C@H](OC(C)=O)C[C@@H]1CC(CCCCCC)=C2c1ccccc1 (racemic)
Ratio [13]: 0.34 | EC50 [14]: 200 nM

Compound: C=C(c1ccccc1)[C@@]12CCC[C@@H]1CC(CCCCCC)=C2CCCO (racemic)
Activity [15]: inactive | pEC50 [2]: inactive | Activity [10]: inactive

Compound: CCOC(=O)C(C)Oc1cccc2c(=O)n(CC(=O)Nc3ccc(OC)cc3)ccc12 (stereo not given)
Activity [16]: Active

Compound: CCCCCCC1=C(c2ccccc2)[C@]2(OC)CCC[C@@H]2C1 (racemic)
pEC50 [1]: inactive | pEC50 [2]: inactive

Compound: CCCCCCC1=C(c2ccccc2)[C@]2(OCC(C)CC)CCC[C@@H]2C1 (mixture of isomers)
Ratio [13]: 0.56 | EC50 [14]: 200 nM

Continued, values first:

pEC50 [1]: inactive | pEC50 [2]: inactive
Compound: C=C(c1ccc(C(C)(C)C)cc1)[C@@]12CCC[C@@H]1CC(CCCCCC)=C2c1ccccc1 (racemic)

pEC50 [1]: inactive | pEC50 [2]: inactive
Compound: C=C(c1ccccc1)[C@@]12C[C@@H](OC(C)=O)C[C@@H]1CC(CCCCCC)=C2c1ccccc1 (racemic)

pEC50 [1]: inactive | pEC50 [2]: inactive
Compound: C=C(c1ccccc1)[C@@]12CCC[C@@H]1CC(CCCCCC)=C2CCCCCC (racemic)

pEC50 [2]: inactive
Compound: CCCCCCC1=C(c2ccccc2)[C@]2(OCc3ccccc3)CCC[C@@H]2C1 (racemic)

pEC50 [1]: inactive | pEC50 [2]: inactive
Compound: C=C(c1ccccc1)[C@@]12CCC[C@@H]1CC=C2c1ccccc1 (racemic)

solubility [4]: soluble | Activity [5]: Active | Activity [6]: Active | Activity [7]: Active | Activity [8]: Active | Activity [9]: Active | Activity [10]: Active
Compound: C=C(c1ccccc1)[C@@]12CN(C)C[C@@H]1CC(CCCCCC)=C2c1ccccc1 (racemic)

pEC50 [1]: inactive
Compound: CCCCCCC1=C(c2ccccc2)[C@]2(OCCCCC)CCC[C@@H]2C1 (racemic)

Activity [15]: inactive | Ratio [13]: 0.76 | Activity [10]: inactive | EC50 [14]: 200 nM
Compound: C=C(CCCC)[C@@]12CCC[C@@H]1CC(CCCCCC)=C2c1ccccc1 (racemic)

pEC50 [2]: inactive
Compound: C=C(c1ccc(CCCC)cc1)[C@@]12CCC[C@@H]1CC(CCCCCC)=C2c1ccccc1 (racemic)

pEC50 [1]: inactive | pEC50 [2]: inactive
Compound: C=C(CCCCCCCC)[C@@]12CCC[C@@H]1CC(CCCCCC)=C2c1ccccc1 (racemic)

pEC50 [1]: inactive
Compound: C=C(c1ccccc1)[C@@]12CCC[C@@H]1CC(CCCCCC)=C2CCC (racemic)
